Source: ChEMBL document CHEMBL3856185, “Discovery of a sulfamate-based steroid sulfatase inhibitor with intrinsic selective estrogen receptor modulator properties” (Eur J Med Chem, 2016)

Tests used:
Estrogen receptor [1] = biological target: T1, Estrogen receptor (Homo sapiens, UniProt P03372); test: Agonist activity at ERalpha in estrogen-sensitive human T47D cells assessed as cell proliferation at 0.01 uM after 7 days by MTS assay; format: cell-based; details: 168 h
T1 sequence (P03372 whole entry): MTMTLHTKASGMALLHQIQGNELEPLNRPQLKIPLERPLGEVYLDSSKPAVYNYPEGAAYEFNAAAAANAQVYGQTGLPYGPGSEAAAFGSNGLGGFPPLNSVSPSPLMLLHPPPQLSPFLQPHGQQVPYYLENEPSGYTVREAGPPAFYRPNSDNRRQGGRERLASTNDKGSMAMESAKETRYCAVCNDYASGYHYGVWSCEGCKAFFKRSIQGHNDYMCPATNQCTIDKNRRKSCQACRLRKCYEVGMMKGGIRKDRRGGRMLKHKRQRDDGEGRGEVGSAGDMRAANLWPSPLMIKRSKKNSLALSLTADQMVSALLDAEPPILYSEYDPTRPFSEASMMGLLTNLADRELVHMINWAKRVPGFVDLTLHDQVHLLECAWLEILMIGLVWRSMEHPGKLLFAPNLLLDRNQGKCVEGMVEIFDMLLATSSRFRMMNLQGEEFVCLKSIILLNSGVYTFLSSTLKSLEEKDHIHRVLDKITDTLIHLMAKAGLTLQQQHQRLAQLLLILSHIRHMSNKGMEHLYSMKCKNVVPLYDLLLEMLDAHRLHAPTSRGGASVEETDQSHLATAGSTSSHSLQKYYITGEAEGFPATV
Procedure, shortened: (§1)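 Seeded 3000 cells/well, 48 h attachment. Compounds diluted from DMSO (final ≤0.1%) in medium, renewed every 2 days for 7 days. Proliferation read by MTS, 4 h at 37 °C, absorbance 490 nm. Control (medium + DMSO) set to 100%. Mean ± SD of triplicates.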

Estrogen receptor [2] = biological target: T1, Estrogen receptor; test: Agonist activity at ERalpha in estrogen-sensitive human T47D cells assessed as cell proliferation at 0.1 uM after 7 days by MTS assay; format: cell-based; details: 168 h; procedure, shortened: as §1
Estrogen receptor [3] = biological target: T1, Estrogen receptor; test: Agonist activity at ERalpha in estrogen-sensitive human T47D cells assessed as cell proliferation at 1 uM after 7 days by MTS assay; format: cell-based; details: 168 h; procedure, shortened: as §1
[4] = biological target: T2, Estrogen receptor (Homo sapiens) (UniProt P03372); test: Antiestrogenic activity at ERalpha in estrogen-sensitive human T47D cells assessed as blockage of E2 stimulated cell proliferation at 5 uM after 7 days in presence of E2 by MTS assay; format: cell-based
T2 sequence (whole entry): T1 sequence (P03372 whole entry)
Procedure, shortened: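 Estrogen-deprived T-47D cells (RPMI, insulin 50 ng/mL, 5% charcoal-stripped FBS) seeded at 3000 cells/well, attached 48 h. Then treated 7 days with compound plus E2 (0.1 nM), medium renewed every 2 days. DMSO final ≤0.1%. MTS added 4 h, A490. Control (medium + DMSO) = 100%. Mean ± SD of triplicates.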

[5] = Cytotoxicity against human Saos2 cells assessed as reduction in cell proliferation at 5 to 10 uM after 7 days by MTS assay; format: toxicity, cell-based; details: saos-2, 168 h
Procedure, shortened: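 Saos-2 cells in phenol-red-free McCoy's 5A with 10% charcoal-stripped FBS. Seeded 3000 cells/well, treated after 24 h with compounds from 1 nM to 10 µM (DMSO ≤0.1% final), renewed every 2 days for 7 days. MTS 2 h at 37 °C, absorbance 490 nm. Control (medium + DMSO) = 100%. Mean ± SD of triplicates.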

[6] = Cytotoxicity against estrogen-sensitive human T47D cells assessed as reduction in cell proliferation at 0.01 to 1 uM after 7 days by MTS assay; format: toxicity, cell-based; details: 168 h; procedure, shortened: as §1
[7] = Cytotoxicity against estrogen-sensitive human T47D cells assessed as reduction in cell proliferation at 5 uM after 7 days by MTS assay; format: toxicity, cell-based; details: 168 h; procedure, shortened: as §1
Steryl-sulfatase = biological target: T3, Steryl-sulfatase (Homo sapiens, UniProt P08842); test: Inhibition of steroid sulfatase (unknown origin) expressed in HEK293 cells assessed as reduction in transformation of [3H]-E1S to E1 after 2 hrs by liquid scintillation counting; format: cell-based
T3 sequence (P08842 whole entry): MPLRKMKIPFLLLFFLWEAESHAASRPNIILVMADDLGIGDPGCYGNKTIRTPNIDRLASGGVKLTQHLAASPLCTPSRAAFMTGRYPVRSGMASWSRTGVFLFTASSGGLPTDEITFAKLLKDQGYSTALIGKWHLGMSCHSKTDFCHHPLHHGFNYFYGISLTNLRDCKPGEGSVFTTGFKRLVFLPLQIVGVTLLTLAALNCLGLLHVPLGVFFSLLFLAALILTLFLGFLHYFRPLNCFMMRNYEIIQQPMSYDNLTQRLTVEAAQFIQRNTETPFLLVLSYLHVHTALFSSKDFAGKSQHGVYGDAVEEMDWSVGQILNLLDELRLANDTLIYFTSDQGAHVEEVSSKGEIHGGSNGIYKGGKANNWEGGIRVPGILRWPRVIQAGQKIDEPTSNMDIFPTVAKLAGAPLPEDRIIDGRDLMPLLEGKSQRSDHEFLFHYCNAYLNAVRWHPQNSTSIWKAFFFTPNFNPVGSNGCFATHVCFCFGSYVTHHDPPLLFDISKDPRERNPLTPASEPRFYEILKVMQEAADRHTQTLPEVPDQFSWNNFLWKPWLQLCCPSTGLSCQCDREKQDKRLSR
Procedure, shortened: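 Homogenate of STS-overexpressing HEK-293 cells (lysed by 5 freeze (−80 °C)/thaw (4 °C) cycles) incubated 2 h at 37 °C with inhibitors 0.01–1 µM and [3H]-E1S 9 nM adjusted to 1 µM with E1S, in Tris-acetate pH 7.4 with 5 mM EDTA, 10% glycerol. Xylene extraction separated E1 from E1S; scintillation counting; % inhibition vs no-inhibitor control; IC50 from curve; triplicates, mean ± SD.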

SMILES: O=C(c1ccc(CN(Cc2ccc(OCCCN3CCCCC3)cc2)Cc2ccco2)cc1)N1CCc2ccc(O)cc2C1
- Activity (Estrogen receptor [1]): 95.6%
- Activity (Estrogen receptor [2]): 119.7%
- Activity (Estrogen receptor [3]): 133.7%

SMILES: Cc1ccc(CN(Cc2ccc(C(=O)N3CCc4ccc(O)cc4C3)cc2)Cc2ccco2)s1
- Activity (Estrogen receptor [1]): 97.1%
- Activity (Estrogen receptor [2]): 103.2%
- Activity (Estrogen receptor [3]): 96.8%
- Activity [4]: 84%
- Activity [5]: Toxic
- Activity [6]: Non-Toxic

SMILES: O=C(c1ccc(CN(Cc2ccccn2)Cc2ccco2)cc1)N1CCc2ccc(O)cc2C1
- Activity (Estrogen receptor [1]): 104.1%
- Activity (Estrogen receptor [2]): 103.2%
- Activity (Estrogen receptor [3]): 103.5%
- Activity [6]: Non-Toxic

SMILES: NS(=O)(=O)Oc1ccc2c(c1)CN(C(=O)c1ccc(CN(Cc3ccccn3)Cc3ccco3)cc1)CC2
- Activity [7]: Toxic

SMILES: O=C(c1ccc(OCCN2CCCCC2)cc1)c1c(-c2ccc(O)cc2)sc2cc(O)ccc12 [RALOXIFENE]
- Activity [7]: Toxic
- Activity [5]: Toxic

SMILES: COc1ccc(CN(Cc2ccc(C(=O)N3CCc4ccc(OS(N)(=O)=O)cc4C3)cc2)Cc2ccccn2)cc1
- Activity [7]: Toxic

SMILES: O=C(c1ccc(CN(CCN2CCOCC2)Cc2ccco2)cc1)N1CCc2ccc(O)cc2C1
- Activity (Estrogen receptor [1]): 108.2%
- Activity (Estrogen receptor [2]): 105.9%
- Activity (Estrogen receptor [3]): 118.8%

SMILES: O=C(c1ccc(CN(CCCn2ccnc2)Cc2ccco2)cc1)N1CCc2ccc(O)cc2C1
- Activity (Estrogen receptor [1]): 94.9%
- Activity (Estrogen receptor [2]): 98.5%
- Activity (Estrogen receptor [3]): 114.6%

SMILES: Cc1ccc(CN(Cc2ccc(C(=O)N3CCc4ccc(OS(N)(=O)=O)cc4C3)cc2)Cc2ccco2)s1
- IC50 (Steryl-sulfatase): 8.9 nM
- Activity [7]: Toxic
- Activity [5]: Toxic

SMILES: O=C(c1ccc(CN(Cc2ccc(OCCCN3CCCCC3)cc2)Cc2ccccn2)cc1)N1CCc2ccc(O)cc2C1
- Activity (Estrogen receptor [1]): 105.9%
- Activity (Estrogen receptor [2]): 104.5%
- Activity (Estrogen receptor [3]): 60.7%

SMILES: O=C(c1ccc(CN(Cc2ccco2)Cc2ccccc2OCCCN2CCCCC2)cc1)N1CCc2ccc(O)cc2C1
- Activity (Estrogen receptor [1]): 96.8%
- Activity (Estrogen receptor [2]): 105.9%
- Activity (Estrogen receptor [3]): 0%

SMILES: O=C(c1ccc(CN(Cc2ccc(Br)cc2)Cc2ccco2)cc1)N1CCc2ccc(O)cc2C1
- Activity (Estrogen receptor [1]): 106.3%
- Activity (Estrogen receptor [2]): 109.4%
- Activity (Estrogen receptor [3]): 59.2%

SMILES: O=C(c1ccc(CN(Cc2ccccn2)Cc2ccccc2OCCCN2CCCCC2)cc1)N1CCc2ccc(O)cc2C1
- Activity (Estrogen receptor [1]): 102.8%
- Activity (Estrogen receptor [2]): 99.8%
- Activity (Estrogen receptor [3]): 37.1%

SMILES: O=C(c1ccc(CN(Cc2ccc(O)cc2)Cc2ccco2)cc1)N1CCc2ccc(O)cc2C1
- Activity (Estrogen receptor [1]): 108.2%
- Activity (Estrogen receptor [2]): 138%
- Activity (Estrogen receptor [3]): 200.3%

SMILES: Cc1ccc(CN(Cc2ccc(C(=O)N3CCc4ccc(O)cc4C3)cc2)Cc2ccccn2)s1
- Activity (Estrogen receptor [1]): 100.6%
- Activity (Estrogen receptor [2]): 105.4%
- Activity (Estrogen receptor [3]): 78.9%

SMILES: COc1cc2c(cc1OS(N)(=O)=O)CC[C@@H]1[C@@H]2CC[C@@]2(C)[C@H]1CC[C@@]2(O)Cc1ccccc1
- IC50 (Steryl-sulfatase): 0.05 nM

SMILES: COc1ccc(CN(Cc2ccc(C(=O)N3CCc4ccc(O)cc4C3)cc2)Cc2ccccn2)cc1
- Activity (Estrogen receptor [1]): 105.6%
- Activity (Estrogen receptor [2]): 104.6%
- Activity (Estrogen receptor [3]): 100.9%
- Activity [7]: Toxic
- Activity [6]: Non-Toxic

SMILES: O=C(c1ccc(CN(CCCn2ccnc2)Cc2ccccn2)cc1)N1CCc2ccc(O)cc2C1
- Activity (Estrogen receptor [1]): 102.8%
- Activity (Estrogen receptor [2]): 112.9%
- Activity (Estrogen receptor [3]): 39.2%
